{
  "source": "ChEMBL document CHEMBL2176938",
  "about": "“Virtual screening and optimization yield low-nanomolar inhibitors of the tautomerase activity of Plasmodium falciparum macrophage migration inhibitory factor” (J Med Chem, 2012)",
  "data": [
    {"target": "T1, Macrophage migration inhibitory factor (Homo sapiens, UniProt P14174)", "T1 sequence (P14174 whole entry)": "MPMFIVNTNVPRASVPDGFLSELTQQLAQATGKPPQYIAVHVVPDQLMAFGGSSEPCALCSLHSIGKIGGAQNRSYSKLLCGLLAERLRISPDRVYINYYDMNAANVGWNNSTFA", "experiment": "(§1) Inhibition of human MIF", "conditions": "not given; call rule not given here", "values": [
      {"compound": "COc1cccc(Oc2cc(C)nc(N3CCOCC3)c2)c1", "Ki": "Not Active"}
    ]},
    {"target": "T1, Macrophage migration inhibitory factor", "experiment": "as §1", "conditions": "read-out: Ki", "units": {"Ki": "µM"}, "values": [
      {"compound": "Cc1cc(Oc2cccc(O)c2)cc(-c2ccccc2)n1", "Ki": 101},
      {"compound": "COc1ccc(-c2cc(Oc3cc(C)cc(OC)c3)cc(C)n2)cc1", "Ki": 270}
    ]},
    {"target": "T2, Macrophage migration inhibitory factor homologue (Plasmodium falciparum (isolate 3D7), UniProt Q8I5C5)", "T2 sequence (Q8I5C5 whole entry)": "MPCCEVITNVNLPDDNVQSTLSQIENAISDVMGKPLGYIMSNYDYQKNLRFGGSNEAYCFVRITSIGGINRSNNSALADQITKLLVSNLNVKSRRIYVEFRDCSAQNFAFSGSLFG", "experiment": "(§2) Inhibition of recombinant Plasmodium falciparum MIF expressed in Escherichia coli BL21 (DE3) assessed as ketonization of enol form of 4-HPP substrate after 10 mins", "conditions": "not given", "summary_of_the_method": "(§3)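 PfMIF (75 nM trimer) in 25 mM potassium phosphate pH 7.4, preincubated 10 min with inhibitor at 1.5, 5 and 10 μM; DMSO vehicle 1% final. Started by adding enol 4-HPP (dissolved in absolute EtOH, stored −20°C) at varied concentrations. Enol-to-keto conversion read as fall in absorbance at 306 nm over 90 s; Ki values derived.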", "units": {"IC50": "µM"}, "values": [
      {"compound": "CC1(C)CC(=O)C=C(Nc2ccc(S(N)(=O)=O)cc2)C1", "Ki": "Not Active"},
      {"compound": "CNC(=O)c1cccc2cccc(Sc3ccccc3C(=O)O)c12", "Ki": "Not Active"},
      {"compound": "CC(=O)c1ccc(-c2ccc(C(=O)N3CCC(C(N)=O)CC3)o2)cc1", "Ki": "Not Active"},
      {"compound": "O=C(NCc1ccc(F)cc1F)Nc1cnccc1C(F)(F)F", "Ki": "Not Active"},
      {"compound": "CN1C(=O)N[C@@H](c2ccccc2)C2=C1CN(c1cccc(C(=O)O)c1)C2=O", "Ki": "Not Active"},
      {"compound": "COc1ccc(NC(=O)[C@H]2CCC(C)=C(C)[C@@H]2C(=O)O)c(N2CCOCC2)n1", "Ki": "Not Active"},
      {"compound": "Oc1cccc(Oc2ccc(-c3cccc(O)c3)cc2)c1", "Ki": "Not Active"},
      {"compound": "Oc1ccc(-c2ccc(Oc3cccc(O)c3)cc2)cc1", "Ki": "Not Active"},
      {"compound": "Oc1cccc(Oc2ccc(-c3ccc(O)c(O)c3)cc2)c1", "Ki": "Not Active"},
      {"compound": "COc1ccc(-c2ccc(Oc3cccc(OC)c3)cc2)cc1", "Ki": "Not Active"},
      {"compound": "COc1cccc(Oc2ccc(-c3ccc(OC)c(OC)c3)cc2)c1", "Ki": "Not Active"},
      {"compound": "COc1ccc(-c2ccc(Oc3cccc(OC)c3)cn2)cc1", "Ki": "Not Active"},
      {"compound": "COc1ccc(Oc2cc(C)nc(-c3ccccc3)n2)cc1", "Ki": "Not Active"},
      {"compound": "COc1ccc(-c2cc(Oc3cccc(OC)c3)ccn2)cc1", "Ki": "Not Active"},
      {"compound": "Cc1cc(O)cc(Oc2ccnc(-c3ccc(O)cc3)c2)c1", "Ki": "Not Active"},
      {"compound": "COc1ccc(C(=O)c2oc3ccccc3c2NC(=O)C(C)C)cc1Cl", "Ki": "Not Active"},
      {"compound": "CCc1ccc(CNc2ccc(S(N)(=O)=O)cc2)cc1", "Ki": "Not Active"},
      {"compound": "CCC[C@H](C(=O)Nc1ccc(F)c(F)c1F)c1ccccc1", "Ki": "Not Active"},
      {"compound": "CCc1ccc([C@H]2C[C@H](c3cccc(C)c3)n3ncnc3N2)cc1", "Ki": "Not Active"},
      {"compound": "O=C(O)c1ccccc1C(=O)N(Cc1cccnc1)Cc1ccc(Cl)cc1Cl", "Ki": "Not Active"},
      {"compound": "O=C(O)c1ccccc1C(=O)Nc1ncccc1OCc1ccc(Cl)c(Cl)c1", "Ki": "Not Active"},
      {"compound": "O=C1C(=O)N(CNc2ccc3ccccc3c2)c2ccccc21", "Ki": "Not Active"},
      {"compound": "CC(=O)O[C@@H]1C[C@H]2C(C)(C)C(=O)C=C[C@]2(C)[C@H]2CC[C@@]3(C)[C@H](c4ccoc4)C(=O)[C@H]4O[C@]43[C@@]21C", "note": "[EPOXYAZADIRADIONE]", "IC50": 10}
    ]},
    {"target": "T2, Macrophage migration inhibitory factor homologue", "experiment": "as §2", "conditions": "read-out: Ki", "summary_of_the_method": "as §3", "units": {"Ki": "µM"}, "values": [
      {"compound": "NS(=O)(=O)c1ccc(NC2=CC(=O)C(=O)c3ccccc32)cc1", "Ki": 99},
      {"compound": "Oc1cccc(Oc2c(F)c(F)nc(N3CCOCC3)c2F)c1", "Ki": 8.6},
      {"compound": "Oc1cccc(Oc2c(F)c(N3CCOCC3)nc(F)c2Cl)c1", "Ki": 15.5},
      {"compound": "Oc1cccc(Oc2c(F)c(F)nc(N3CCCCC3)c2F)c1", "Ki": 28.6},
      {"compound": "Cc1cc(Oc2cccc(O)c2)nc(-c2ccccc2)n1", "Ki": 19.3},
      {"compound": "COc1ccc(-c2nnc3ccc(Oc4cccc(O)c4)nn23)cc1", "Ki": 122},
      {"compound": "Oc1cccc(Oc2ccnc(N3CCOCC3)c2)c1", "Ki": 43.4},
      {"compound": "COc1cccc(Oc2ccnc(N3CCOCC3)c2)c1", "Ki": 22.9},
      {"compound": "Oc1cccc(Oc2ccc(-c3cccc(O)c3)nc2)c1", "Ki": 6.9},
      {"compound": "Oc1ccc(-c2ccc(Oc3cccc(O)c3)cn2)cc1", "Ki": 67.6},
      {"compound": "COc1cccc(Oc2ccc(-c3cccc(OC)c3)nc2)c1", "Ki": 57.2},
      {"compound": "N#Cc1cccc(Oc2ccc(-c3cccc(O)c3)nc2)c1", "Ki": 0.37},
      {"compound": "COc1cc(OC)cc(Oc2ccnc(N3CCOCC3)c2)c1", "Ki": 122},
      {"compound": "COc1cc(C)cc(Oc2ccnc(N3CCOCC3)c2)c1", "Ki": 5.6},
      {"compound": "COc1cc(Cl)cc(Oc2ccnc(N3CCOCC3)c2)c1", "Ki": 2.6},
      {"compound": "CCOc1cccc(Oc2ccnc(N3CCOCC3)c2)c1", "Ki": 6.9},
      {"compound": "CCOc1cccc(Oc2cc(C)nc(N3CCOCC3)c2)c1", "Ki": 7.2},
      {"compound": "COc1cc(C)cc(Oc2cc(C)nc(N3CCOCC3)c2)c1", "Ki": 1.2},
      {"compound": "Cc1cc(Oc2cccc(C#N)c2)cc(N2CCOCC2)n1", "Ki": 11.3},
      {"compound": "COc1cccc(Oc2cc(C)nc(N3CCOCC3)c2)c1", "Ki": 0.043},
      {"compound": "COc1cccc(Oc2cc(C)nc(-c3ccccc3)n2)c1", "Ki": 5.5},
      {"compound": "Cc1cc(Oc2ccc(O)cc2)nc(-c2ccccc2)n1", "Ki": 93.3},
      {"compound": "Cc1cc(Oc2cccc(C#N)c2)nc(-c2ccccc2)n1", "Ki": 1.6},
      {"compound": "Cc1cc(Oc2cccc(O)c2)cc(-c2ccccc2)n1", "Ki": 0.039},
      {"compound": "COc1cccc(Oc2cc(C)nc(-c3ccccc3)c2)c1", "Ki": 7.7},
      {"compound": "Oc1ccc(-c2cc(Oc3cccc(O)c3)ccn2)cc1", "Ki": 3},
      {"compound": "COc1ccc(-c2cc(Oc3cc(C)cc(OC)c3)ccn2)cc1", "Ki": 0.37},
      {"compound": "COc1ccc(-c2cc(Oc3cc(C)cc(OC)c3)cc(C)n2)cc1", "Ki": 0.038},
      {"compound": "O=C1N=C(Nc2cccc(O)c2)S/C1=C\\c1cccc(O)c1", "Ki": 20.6},
      {"compound": "NC(=O)CSC1=Nc2ccccc2C2=N[C@H](Cc3c[nH]c4ccccc34)C(=O)N12", "Ki": 25.4}
    ]}
  ]
}
